Assay outcomes deposited in PubChem BioAssay by several laboratories.
In the library only some 2.9% were active in any assay of this set; here they are far more common.
SUMO Mot1 rescue: yeast Mot1-301 growth rescue at high temperature, primary screen, SUMOylation pathway inhibitor project, S. cerevisiae, ATP luminescence, 38.5C; S. cerevisiae Mot1-301 growth rescue; percent above DMSO median, 100 means doubled; growth rescue, % at 18.8 µM; 1% of 320,000 active; AID 2716, 2010;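 active means every valid replicate shows activation above 250% relative to neutral control wells; inactive means the rest, any valid replicate at or below 250%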
NALP1 inh: NALP1 inflammasome inhibitors in reconstituted yeast, colorimetric, S. cerevisiae, triplicate retest. S. cerevisiae NALP1/ASC/caspase-1 growth, X-gal OD620, 72 h. inhibition, % at 10 µM. 0.61% of 280,000 active; in the data active means inhibition mostly above about 24%, no sharp cut-off; inactive means mostly below about 32%
DNA FID counter: compounds displacing fluorescent DNA intercalator, primary screen, artefact control for HCV NS3 helicase inhibitor project, biochemical, FID fluorescence | 0.17% of 290,000 active | AID 1845, 2009 | inhibition, % at 7.9 µM | DNA fluorescent intercalator displacement; in the data active means inhibition above about 37%;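 further: higher means more ethidium bromide displaced from hairpin DNA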
UBC9 SUMO inh: inhibitors of in vitro SUMOylation cascade, primary screen, biochemical, HTRF, uHTS; HTRF SUMOylation assay, SAE1/SAE2 + UBC9; 0.36% of 290,000 active; SUMO-conjugating enzyme UBC9 (Homo sapiens), P63279; inhibition, % at 35 µM; in the data active means inhibition above about 50%, passing the limit was not always enough; inconclusive means no clear call, values can overlap the other calls
Target sequence (P63279 whole entry, looked up): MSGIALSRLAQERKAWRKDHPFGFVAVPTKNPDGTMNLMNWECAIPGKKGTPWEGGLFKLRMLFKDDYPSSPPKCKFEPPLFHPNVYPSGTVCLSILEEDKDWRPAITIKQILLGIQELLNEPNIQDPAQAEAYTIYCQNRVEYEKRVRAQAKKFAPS
IMP-1 inhibitor: IMP-1 metallo-beta-lactamase inhibitors, primary screen, biochemical, epi-absorbance readout, Pseudomonas aeruginosa enzyme; purified IMP-1, nitrocefin hydrolysis, epi-absorbance fluorescence; inhibition, % at 5.6 µM; 0.45% of 290,000 active;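 active means inhibition above the mean plus 3 SD of all compounds in the same screening run, cut at about 4.5% in these data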
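Assay system: purified IMP-1; Quantity: IMP-1 0.2 nM before substrate addition; Medium: HEPES buffer pH 7.1 with ZnSO4 and Brij 35; Incubation: 15 min enzyme–compound preincubation, then 25 min nitrocefin reaction, 25 °C; Signal: fluorescence quenching readout, ex 480/em 530 nm; Controls: DMSO with and without IMP-1; Repeats: singlicate testing.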
VIM-2 inhibitor: VIM-2 metallo-beta-lactamase inhibitors, primary screen, biochemical, epi-absorbance readout, Pseudomonas aeruginosa enzyme | purified VIM-2, nitrocefin hydrolysis, epi-absorbance fluorescence | inhibition, % at 5.6 µM | 0.89% of 290,000 active | AID 1527, 2009;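 active means inhibition above the mean of all tested compounds plus 3 SD, cutoff set per screening run, cut at about 7.5% in these data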;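 further: red hydrolysis product quenches plate fluorescence so inhibitors raise well fluorescence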
Each line names hits and unclear results; the compound was inactive in the other large screens.

CC(C)CC1NC(=O)N(CC(=O)NC2CCCc3ccccc32)C1=O (stereo not drawn)	none
Cn1cc(SCC(=O)N2CCCc3ccccc32)c2ccccc21	IMP-1 inhibitor 6.9
COc1ccc([N+](=O)[O-])cc1NCc1ccco1	none (no result: NALP1 inh)
O=C(Cn1c(=O)oc2ccccc21)NCCc1ccccc1Cl	NALP1 inh 42.3
CCOC(=O)N1CCN(c2c(-c3ccc(C)cc3)c(=O)c2=O)CC1	none
O=C1C=C(N(CCO)Cc2ccccc2)c2ccccc2C1=O	UBC9 SUMO inh 64 (no result: SUMO Mot1 rescue)
O=C(O)C1=C(C(=O)Nc2ccc(F)c(Cl)c2)CCCC1	IMP-1 inhibitor 10
CCOC(=O)c1ccccc1NS(=O)(=O)c1ccc(OCC)cc1	NALP1 inh 30
CCc1ccc(NC(=O)N2CCN(c3ccc(F)cc3)CC2)cc1	none (no result: SUMO Mot1 rescue)
CN1CCN(C(=O)c2ccc3c(c2)NC(=O)/C(=C/c2ccccc2)S3)CC1	VIM-2 inhibitor 8.0 (no result: UBC9 SUMO inh)
CCCCC(=O)Nc1nc(C)c(-c2csc(Nc3cc(Cl)ccc3OC)n2)s1	IMP-1 inhibitor 7.6
CC(C)[C@H](NC(=O)c1ccccc1)C(=O)OCc1nnc(-c2ccccc2)o1	none
Cc1ccc(C)c(N2CCN(C(=O)c3ccc4nc(-c5ccco5)c(-c5ccco5)nc4c3)CC2)c1	none
COc1ccccc1CNC(=O)C1CCCN(S(=O)(=O)c2ccc3c(c2)CC(C)N3C(C)=O)C1 (stereo not drawn)	none
COCCSc1ccccc1C(=O)N1CCN(Cc2ccccc2)CC1	none
Cc1cccc(NC(=O)C2c3ccccc3Oc3ccccc32)n1	none
COc1cc(C)nc(NS(=O)(=O)c2ccccc2Cl)n1	NALP1 inh 39
Cc1ccc(C2=C(c3ccc([N+](=O)[O-])cc3)C(=O)OC2)cc1C	IMP-1 inhibitor 12.6
CCn1c(O)c(N=NC(=O)c2cccs2)c2ccccc21	none
O=C(CC(CC(=O)c1ccc(Br)cc1)c1cccnc1)c1ccc(Br)cc1	none (no result: NALP1 inh)
COc1cccc(-c2nc(-c3ccc4c(c3)-c3ccccc3S4(=O)=O)c(-c3ccccc3)[nH]2)c1OC	IMP-1 inhibitor 4.8 (no result: SUMO Mot1 rescue)
Cc1ccccc1NS(=O)(=O)c1ccc(NC(=O)N2CCCCC2)cc1	none
Cc1ccc(N/C(CSC(N)=O)=N\S(=O)(=O)c2ccc(C)cc2)cc1	IMP-1 inhibitor 5.0
CC(=O)c1nc(N2C(=O)CC(Cc3cccc(C)c3)C2=O)sc1C (stereo not drawn)	IMP-1 inhibitor 17
S=c1[nH]nc(-c2ccncc2)n1Cc1ccco1	none
Cc1cccn2c(=O)c3cc(C(=O)N4CCCCC4C)sc3nc12 (stereo not drawn)	none (no result: NALP1 inh, DNA FID counter, UBC9 SUMO inh, IMP-1 inhibitor, VIM-2 inhibitor)
CC1CC(=O)c2cnc(NCC3CCCO3)nc2C1 (stereo not drawn)	none
Clc1ccc(Sc2ccc(/C=N/n3cnnc3)o2)cc1	none
CCOC(=O)N1CCN(c2c(-c3ccc(C(C)C)cc3)c(=O)c2=O)CC1	IMP-1 inhibitor 5.3
Cc1nn(-c2ccccc2)c(OC(=O)c2cccs2)c1S(=O)(=O)c1ccc([N+](=O)[O-])cc1	IMP-1 inhibitor 4.8
CCC(C)c1ccccc1N1CC(C(=O)N2CCN(S(=O)(=O)c3ccccc3Br)CC2)CC1=O (stereo not drawn)	none (no result: NALP1 inh, DNA FID counter, UBC9 SUMO inh, IMP-1 inhibitor, VIM-2 inhibitor)
CCOc1ccc(Cl)cc1S(=O)(=O)N1CCCC1	none
COc1ccc(S(=O)(=O)N(C)C(C)CCc2ccco2)cc1 (stereo not drawn)	IMP-1 inhibitor 4.9
COc1ccc(OC)c(Nc2c3ccccc3nc3ccccc23)c1	VIM-2 inhibitor 11
CCCC(CCC)C(=O)Nc1ccc2c(c1)N(C(=O)CN1CCN(C)CC1)c1ccccc1CC2	DNA FID counter 49
O=C(COc1ccc(Br)cc1)NCc1ccccn1	none
Cc1ccc2c(CSc3nnc(N)s3)cc(=O)oc2c1	none (no result: SUMO Mot1 rescue)
Cc1cc(N)n2nc(C)c(-c3ccc(Cl)cc3)c2n1	NALP1 inh 33 (no result: SUMO Mot1 rescue)
CC(C)c1nc2sc3c(=O)[nH]cnc3c2c2c1CCC2	none
O=C(c1ccc(Cl)cc1)C1CCN(C(=O)c2ccc(F)cc2)CC1	none
COC(=O)C1(C(C[N+](=O)[O-])c2ccc(C)cc2)C(=O)NCC1c1ccco1 (stereo not drawn)	NALP1 inh 45.7
Cc1oc2c(cc(NS(=O)(=O)c3ccc(F)cc3)c3ccccc32)c1C(=O)O	IMP-1 inhibitor 5.8
O=C(Nc1ccc(N2CCOCC2)cc1)c1cc(F)c(F)cc1Cl	none
OCC(Cc1ccc2c(c1)OCO2)C(CO)Cc1ccc2c(c1)OCO2 (stereo not drawn)	none (no result: DNA FID counter, IMP-1 inhibitor, VIM-2 inhibitor)
CS(=O)(=O)c1cccc(NC(=O)CSc2nnc3n2CCCCC3)c1	none (no result: NALP1 inh, DNA FID counter, UBC9 SUMO inh, IMP-1 inhibitor, VIM-2 inhibitor)
CCn1c(CSc2nc3ccccc3s2)nnc1SCC(=O)c1ccc(O)cc1O	none
COc1ccc(CN2CCC(CO)(Cc3ccccc3)CC2)cc1Cn1cccn1	none
CCOC(=O)C1=C(C)Nc2sc(C(=O)c3ccc(F)cc3)c(N)c2C1c1ccc(C(=O)OC)cc1 (stereo not drawn)	none
O=C(COC(=O)/C=C/c1ccc(S(=O)(=O)N2CCOCC2)cc1)NCc1ccc(F)cc1	SUMO Mot1 rescue 307
Cc1cccn2c(=O)c3cc(C(=O)N4CC(C)CC(C)C4)sc3nc12 (stereo not drawn)	VIM-2 inhibitor 12
Oc1ccc(/C=N/Nc2cc(N3CCCC3)nc(N3CCCC3)n2)cc1O	UBC9 SUMO inh 63
Cc1c(CC(=O)O)c(=O)oc2cc3occ(-c4ccccc4)c3cc12	none
Fc1ccccc1/C=N/Nc1nc(-c2ccccn2)nc2ccccc12	none (no result: NALP1 inh)
COc1cc2cc(CN(Cc3nnnn3Cc3ccco3)C3CCCCC3)c(=O)[nH]c2cc1OC	VIM-2 inhibitor 9.3
CC[C@]12c3[nH]c4ccccc4c3CCN1C(=O)C(CC(=O)NCCCn1ccnc1)C[C@@H]2C(=O)N1CCN(C(=O)c2ccco2)CC1 (stereo partly drawn)	none (no result: NALP1 inh, DNA FID counter, UBC9 SUMO inh, IMP-1 inhibitor, VIM-2 inhibitor)
CCOC(=O)Nc1ccc2c(c1)N(C(=O)CN1CCN(C)CC1)c1ccccc1S2	none
